Experimental findings from ChEMBL document CHEMBL4371071, “Muscarinic agonist, (±)-quinuclidin-3-yl-(4-fluorophenethyl)(phenyl)carbamate: High affinity, but low subtype selectivity for human M1 - M5 muscarinic acetylcholine receptors” (Bioorg Med Chem Lett, 2019) are described below.

Assay [1] deals with T1, Muscarinic acetylcholine receptor M3 (Homo sapiens, UniProt P20309). The assay is described as follows: Displacement of [3H]NMS from human M3 AChR expressed in CHO cell membranes after 1 to 2 hrs by liquid scintillation spectrometry method. It counts as cell-based. (In a radioligand displacement assay an active substance lowers the binding of a labelled ligand.)
Target sequence in this assay (P20309 whole entry): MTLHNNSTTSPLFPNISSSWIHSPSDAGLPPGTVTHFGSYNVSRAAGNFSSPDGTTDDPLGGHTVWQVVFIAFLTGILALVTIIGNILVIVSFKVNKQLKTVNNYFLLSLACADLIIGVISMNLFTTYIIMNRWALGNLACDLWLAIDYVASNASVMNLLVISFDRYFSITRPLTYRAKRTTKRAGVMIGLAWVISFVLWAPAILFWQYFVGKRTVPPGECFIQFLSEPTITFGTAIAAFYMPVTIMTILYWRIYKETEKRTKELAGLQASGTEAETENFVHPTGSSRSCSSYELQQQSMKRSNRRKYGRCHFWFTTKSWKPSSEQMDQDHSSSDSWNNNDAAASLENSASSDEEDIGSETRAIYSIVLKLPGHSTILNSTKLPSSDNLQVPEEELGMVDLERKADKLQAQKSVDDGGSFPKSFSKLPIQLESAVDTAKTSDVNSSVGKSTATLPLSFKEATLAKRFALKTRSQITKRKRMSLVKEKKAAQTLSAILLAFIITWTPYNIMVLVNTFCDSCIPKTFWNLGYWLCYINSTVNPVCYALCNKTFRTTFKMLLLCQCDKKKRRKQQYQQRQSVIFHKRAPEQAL
The species entered for assay [2] is Homo sapiens. The assay is described as follows: Selectivity ratio of Ki for displacement of [3H]NMS from human M1 AChR expressed in CHO cell membranes to Ki for displacement of [3H]NMS from human M5 AChR expressed in CHO cell membranes.
For assay [3], the species on record is Homo sapiens. The assay is described as follows: Selectivity ratio of Ki for displacement of [3H]NMS from human M2 AChR expressed in CHO cell membranes to Ki for displacement of [3H]NMS from human M3 AChR expressed in CHO cell membranes.
The target of assay [4] is T2, Muscarinic acetylcholine receptor M4 (Homo sapiens, UniProt P08173).
T2 sequence (P08173 whole entry): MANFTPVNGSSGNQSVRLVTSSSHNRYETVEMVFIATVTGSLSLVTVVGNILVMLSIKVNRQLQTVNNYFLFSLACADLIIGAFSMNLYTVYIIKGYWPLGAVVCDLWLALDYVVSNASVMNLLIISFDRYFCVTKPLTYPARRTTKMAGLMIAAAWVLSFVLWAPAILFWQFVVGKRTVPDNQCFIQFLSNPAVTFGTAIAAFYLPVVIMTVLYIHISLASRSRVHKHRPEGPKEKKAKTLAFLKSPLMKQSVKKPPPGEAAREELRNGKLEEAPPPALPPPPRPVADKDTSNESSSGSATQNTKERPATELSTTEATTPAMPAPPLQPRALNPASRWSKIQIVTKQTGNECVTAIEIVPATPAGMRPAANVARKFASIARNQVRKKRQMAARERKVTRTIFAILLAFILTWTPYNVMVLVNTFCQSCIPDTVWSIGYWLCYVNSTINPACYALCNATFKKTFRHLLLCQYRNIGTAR
The assay is described as follows: Displacement of [3H]NMS from human M4 AChR expressed in CHO cell membranes after 1 to 2 hrs by liquid scintillation spectrometry method. In outline:
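Human M4-expressing CHO membranes (20 µg protein/well) incubated 2 h at 25 °C with 0.3 nM [3H]NMS and analog (1 nM–100 µM) in 50 mM Tris–HCl pH 7.4. […] Filtered, washed, counted by scintillation. IC50 taken from inhibition curves, Ki from three independent duplicate experiments (mean ± SEM).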

Assay [5] deals with T3, Muscarinic acetylcholine receptor M4 (Homo sapiens) (UniProt P08173).
T3 sequence (whole entry): T2 sequence (P08173 whole entry)
Kind of assay: Displacement of [3H]NMS from human M4 AChR expressed in CHO cell membranes at 100 uM after 1 to 2 hrs by liquid scintillation spectrometry method relative to control. In outline:
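CHO membranes expressing the human subtype (20 µg protein/well) with 0.3 nM [3H]NMS and analog (1 nM–100 µM) in 50 mM Tris-HCl pH 7.4, 2 h at 25 °C. […] Filtered on GF/B, washed, counted by scintillation. IC50 taken from curves to give Ki; three independent experiments in duplicate.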

The target in assay [6] is Muscarinic acetylcholine receptor (Rattus norvegicus) (UniProt P08482+P08483+P08485+P08911+P10980). The assay is described as follows: Agonist activity at muscarinic acetylcholine receptor in superfused rat striatal slices assessed as augmentation of oxotremorine-induced [3H]DA release at 0.1 to 10 uM preincubated for 35 mins in presence of [3H]DA followed by oxotremorine addition and measured after 25 mins by liquid scintillation spectroscopic method. In outline: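 Rat striatal slices (500 µm) in Krebs' buffer pH 7.4 at 34 °C for 60 min, with 0.1 µM [3H]DA over the final 30 min. Superfused at 0.6 mL/min with 10 µM nomifensine and 10 µM pargyline; 5-min fractions. Basal outflow taken over 15 min, then test agent 35 min, then 100 µM oxotremorine 25 min. Overflow = summed radioactivity minus basal, by scintillation; n = 4–10.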

Assay [7] addresses T1, Muscarinic acetylcholine receptor M3. As to conditions: CHO, at 100 µM.
Target sequence in this assay (P20309 whole entry, looked up): as the sequence (P20309 whole entry) above

Molecules are shown by their SMILES. Active and inactive are the calls of the source. The calls are words filed in the database; no cut-off is given here.

The term Ki denotes the equilibrium dissociation constant of an inhibitor or competing ligand from its target. Read a low Ki as a stronger hold on the target. As to `O=C(OC1CN2CCC1CC2)N(CCc1ccc(F)cc1)c1ccccc1` (racemic), the Ki in assay [1] was 2.6 nM; in assay [4], 2.2 nM. Also, the Ratio Ki was 1.1 in the assay listed under Homo sapiens [2] and 5 in the assay filed under Homo sapiens [3]. For the same compound, the Imax was 99.8% in assay [5] and 100% in assay [7]. In addition, the outcome in assay [6] was Active.
